Values joined by “and” are separate entries in the source; they are usually repeats but may differ in a detail not shown here. Equal entries are not always repeated. The campaign covered roughly 2,500 compounds. About 1,200 (48%) were called active.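 The calls were made as follows: active = mean activation above the low control average plus 3 SD, as set in the primary screen (cut at about 12% in these data); inactive = the rest.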 The set was probably picked from earlier hits. This is one part of the list. A structure can be active in one record and inactive in another.

The experiment deals with Troponin I, cardiac muscle (Homo sapiens) + Troponin T, cardiac muscle (Homo sapiens) + Troponin C, slow skeletal and cardiac muscles (Homo sapiens) (UniProt P19429+P45379+P63316). The experiment can be described thus: calcium sensitizers of cardiac thin filaments – biochemical, IANBD-TnC fluorescence, triplicate, confirmation (AID 504383).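 Also: 0% = DMSO at 0.472 mM calcium and 100% = DMSO at 2.9 mM calcium.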 The conditions noted are these: IANBD-labeled cardiac RTF, Ca2+ sensitivity fluorescence; at 7.2 µM; stronger effect = higher value; scaled from EC20 to saturating calcium; tested at EC20 calcium, 0.472 mM. The method in brief: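 Material: labelled regulated thin filaments; Reagent: 0.472 mM calcium; Incubation: 15 min compound incubation with filaments at 25 °C; Detection: filament fluorescence intensity; Evaluation: fluorescence increase normalised to calcium controls; Benchmarks: low control EC20 calcium, high control EC100 calcium.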
For the molecule `COC(=O)C1=C(C(=O)OC)[C@@H]2Nc3ccccc3[C@@]23C[C@@H](C(=O)OC)N(C(=O)c2cccs2)C3=N1`, the activation is 36.8% (active).

On to `CCC1Oc2ccc(C)cc2N(CC(=O)NCc2cccs2)C1=O` (stereo not drawn), for which the activation is -5.95% (inactive). For the molecule `CCOc1ccc(NC(=O)/C(C#N)=C/c2ccc(N3CCCC3)c(C)c2)cc1`, the activation was 2.19% (inactive). Next, `CC(C)(C)OC(=O)NCCCC[C@@H](C(=O)N1CCN(C(=O)OC(C)(C)C)CC1)n1cc(CCC(=O)O)nn1`: 7.02% (inactive). Next, `O=C(CCc1ccc(S(=O)(=O)NCCc2ccccc2)cc1)N1CCN(Cc2ccc3c(c2)OCO3)CC1`: 1.31% (inactive); `Cc1cc(C(=O)NNC(=S)Nc2ccccc2C)cs1`: 15.8% (active). For `COCc1cc(C)n(CC(=O)Nc2ccccc2C(=O)OC)c(=O)c1C#N` the value was 23.2% (active).

For the molecule `CCOC(=O)c1[nH]c2ccc(OCC)cc2c1CCCN1C(=O)c2ccccc2C1=O`, the activation is 156% (active). For `CCCCCCn1c(=O)[nH]c2nc3cc(N)c(C)cc3nc2c1=O`, the activation is 158% (active). For `C[C@H]1CN([C@@H](C)CO)C(=O)c2cccc(NC(=O)c3nc4ccccc4s3)c2O[C@H]1CN(C)C(=O)Nc1ccc(F)cc1` the value was 12.9% (active); for `Cc1ccc(C)c(OCCN2C(=O)NC3(CCc4ccccc4C3)C2=O)c1` (stereo not drawn), 2.13% (inactive). Consider `Cc1ccc(C(C)NC(=O)c2cccs2)cc1C` (stereo not drawn), for which the activation was 480% (active). Turning to `O=C(Nc1ccc(Br)cc1)C(c1ccccc1)c1ccccc1`, the activation is 3.94% (inactive). For `Fc1ccc(C2=CC(c3ccco3)n3ncnc3N2)cc1` (stereo not drawn) the value was 18.9% (active); for `COc1ccc(C2=NS(=O)(=O)N(C)C(C(=O)NC3CCCC3)=C2)cc1`, -1.79% (inactive); for `CCOC(=O)c1c(NC(=S)N2CCN(C)CC2)sc2c1CCN(C(=O)OCC)C2`, 7.96% (inactive). Next, `CCC(c1nnnn1C1CCCCC1)N1CCN(C(=O)c2ccco2)CC1` (stereo not drawn): 23.4% (active); `Cn1c(=O)c(NC2CCCCC2)c2c3c(cccc31)C(=O)c1ccccc1-2`: 9.43% (inactive); `CN(C)c1ccc(/C=C/C(=O)c2ccc3c(c2)OCO3)cc1`: 11% (inactive). For `COc1cc(OC)c(NC(=O)c2cc3ccccc3cc2O)cc1Cl` the value was 12.7% (active); for `COc1cc(/C=C2\N=C3CCCCCN3C2=O)ccc1O`, 4.57% (inactive); for `COc1cc([N+](=O)[O-])ccc1N/C=C/C(=O)c1cccs1`, 5.01% (inactive). `COc1ccc(CN2CCN(C(=O)c3ccccc3F)CC2)c(OC)c1OC`: the activation is 44.3% (active). For `O=[N+]([O-])c1cc(-c2ccn[nH]2)ccc1Cl` the value was 10.1% (inactive); for `Cc1cc(=O)oc(C)c1C(=O)Nc1ccc2ncccc2c1`, 6.03% (inactive); for `CN1CCc2c(sc3c2C(=O)NC(c2ccccn2)N3)C1` (stereo not drawn), 1.45% (inactive). For `COc1cccc2c1C(=O)c1c(O)c3c(c(O)c1C2=O)CC(O)(C(=O)CO)CC3OC1CC(N(C)C)C(O)C(C)O1` (stereo not drawn) the value was 211% (active). As to `Cc1cc(NC(=O)/C(C#N)=C\c2ccc(-c3ccc(SC(F)F)cc3)o2)n(-c2ccccc2)n1`, the activation was 359% (active). As to `COC1=CC2(O)CCCC2=CC1=O` (stereo not drawn), the activation is 6.42% (inactive). Regarding `CCCCn1c(=O)[nH]c2nc3cc(N)ccc3nc2c1=O`, the activation is 0.26% (inactive).

In the case of `O=C(CNC(=O)c1cccc(Cl)c1)N/N=C/c1cccnc1`, the activation is 11% (inactive). Next, `COc1cccc(OC)c1C(=O)NNC(=O)c1ccccc1-n1cccc1`: -0.16% (inactive). For `Oc1ccc(-c2c(C3=CCCCC3)sc3ccccc23)cc1` the value was 125% (active); for `Cc1c(C(=O)NC2CC2)oc2ccccc12`, 7.6% (inactive); for `N#CC1=C(N)Oc2ccc3ccc(O)cc3c2C1c1ccsc1` (stereo not drawn), 31.6% (active).

For `CCC(=O)Nc1nc2c(c(=O)[nH]1)CCCC2`, the activation is 4.12% (inactive). Next, `CC(=O)Nc1sc2c(c1-c1nc3ccccc3s1)CCN(C(C)C)C2`: 10.5% (inactive).

Consider `O=C(Nc1ccc(Cl)cn1)C1COc2ccccc2O1` (stereo not drawn), for which the activation is 54.7% (active). For `COc1cc(/C=C/c2sc3ccccc3[n+]2CCCS(=O)(=O)[O-])ccc1O` the value was 7.82% (inactive); for `Cc1ccc(S(=O)(=O)c2cccc(S(=O)(=O)N3CCOCC3)c2)cc1S(=O)(=O)N1CCOCC1`, 20.6% (active); for `O=C(c1ccccc1)N1CCN(CC#CC2(O)CCCCC2)CC1`, 8.87% (inactive).

Take `CCNc1cccc2c1C(=O)N(C)C2=O`: the activation was 1.44% (inactive). In the case of `C=CCNC(=O)NC(=O)COC(=O)CC(NC(N)=O)c1ccc(Cl)cc1` (stereo not drawn), the activation was 154% (active). For `O=C(NCc1ccco1)/C(=C\c1ccco1)NC(=O)c1ccc(Br)o1` the value was 72.9% (active); for `CCN(CC)c1ccc2cc(NC(=O)CCC(=O)O)c(=O)oc2c1`, 4.16% (inactive); for `O=C(NCCCN1CCOCC1)C(=O)NCc1ccco1`, 9.34% (inactive). For `CCN(CC)CCCNc1ccc2ncn3c4ccc(O)cc4c(=O)c1c23`, the activation was -1.43% (inactive). `CC(=O)c1cc(NC(=O)c2ccc(C)cc2)c(=O)oc1/C=C/N(C)C`: the activation was 54.1% (active). For `CCN1CC=C2C(C#N)=C(N)C(C#N)(C#N)[C@H](c3cccc(OC)c3OC)[C@H]2C1` the value was 14.7% (active); for `Nc1nc(NCc2ccco2)nc(N2CCCCCC2)c1[N+](=O)[O-]`, 6.31% (inactive); for `Cc1ccc(C2C3CN(C(C)C)CC=C3C(C#N)=C(N)C2(C#N)C#N)cc1` (stereo not drawn), 9.22% (inactive).

Take `CC(=O)Nc1sc(/C(C#N)=C/c2ccc(Cl)c(Cl)c2)nc1-c1ccc(C)cc1`: the activation was -3.28% (inactive).

For the molecule `CCCN(CCC)CC(O)Cn1cc(/C=C/C(=O)c2cccs2)c2ccccc21` (stereo not drawn), the activation is 11.6% (inactive). Turning to `O=C(COC(=O)c1ccc(O)cc1)Nc1ccc2c(c1)OCCO2`, the activation was 78.5% (active).

Take `CC(=O)OCCn1c2nc(=O)[nH]c(=O)c-2nc2cc(C)c(C)cc21`: the activation is 1.76% (inactive). Next, `Cc1ccc(-c2ccc(CO)o2)cc1N`: 92.6% (active). Next, `O=C(Nc1ccccc1)OC1CCC2CC1CCC2OC(=O)Nc1ccccc1` (stereo not drawn): 7.87% (inactive); `CC[n+]1c(/C=C2\Sc3ccccc3N2C)ccc2cccc(C)c21`: 6.15% (inactive). Next, `N#C/C(=C\c1ccc(N2CCCCC2)o1)C(N)=O`: 11.6% (active). Consider `CCCCCCCC(=O)Nc1ccc(S(=O)(=O)Nc2nccs2)cc1`, for which the activation is 39.1% (active). On to `CN1CCC2(CC1)C1CN(C)CC=C1C(C#N)=C(N)C2(C#N)C#N` (stereo not drawn), for which the activation was 1.95% (inactive) and 33.7% (active). For `O=C1NCCN1c1ncc([N+](=O)[O-])s1` the value was 19.6% (active); for `O=C(NCc1ccco1)c1cc(-c2cccc(Cl)c2)on1`, 4.34% (inactive).

(Values after PubChem BioAssay AID504383 (The Scripps Research Institute Molecular Screening Center, 2011).)
